{"source": "ChEMBL document CHEMBL3124841", "about": "“Discovery of vinyl sulfones as a novel class of neuroprotective agents toward Parkinson's disease therapy” (J Med Chem, 2014)", "key": {"[1]": {"biological_target": "T1, Nuclear factor erythroid 2-related factor 2 (Mus musculus) (UniProt Q60795)", "T1 sequence (whole entry)": "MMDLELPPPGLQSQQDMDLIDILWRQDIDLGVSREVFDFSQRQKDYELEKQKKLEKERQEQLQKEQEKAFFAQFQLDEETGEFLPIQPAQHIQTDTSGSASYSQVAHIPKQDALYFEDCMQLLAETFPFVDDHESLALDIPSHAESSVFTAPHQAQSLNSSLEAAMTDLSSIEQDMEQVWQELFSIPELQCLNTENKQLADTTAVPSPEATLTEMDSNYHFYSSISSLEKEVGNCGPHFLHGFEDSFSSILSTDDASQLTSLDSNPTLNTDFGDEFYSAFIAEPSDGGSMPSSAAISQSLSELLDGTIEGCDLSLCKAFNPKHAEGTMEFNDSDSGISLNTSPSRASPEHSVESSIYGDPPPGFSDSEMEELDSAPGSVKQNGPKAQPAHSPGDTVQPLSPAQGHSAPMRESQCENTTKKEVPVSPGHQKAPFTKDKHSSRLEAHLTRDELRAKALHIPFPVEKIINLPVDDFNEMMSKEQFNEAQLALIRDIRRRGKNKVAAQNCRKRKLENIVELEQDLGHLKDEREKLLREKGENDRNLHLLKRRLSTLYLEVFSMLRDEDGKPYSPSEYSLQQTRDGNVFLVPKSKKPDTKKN", "assay": "Induction of Nrf2-dependent HO1 protein expression in mouse CATH.a cells at 1 to 10 uM after 24 hrs by western blot analysis relative to control", "assay_type": "cell-based", "outline": "(§1)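 Cells (CATH.a) exposed to graded concentrations for 24 h, lysed in RIPA buffer with protease inhibitors. Equal protein separated on 10% SDS gel, blotted; primary antibodies overnight at 4 °C, HRP secondary, chemiluminescence. Densitometry normalized to β-actin. At least duplicate cultures, fold of untreated control ± SEM.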"}, "[2]": {"biological_target": "T1, Nuclear factor erythroid 2-related factor 2 (Mus musculus)", "assay": "Induction of Nrf2-dependent NQO1 gene expression in mouse CATH.a cells at 10 uM after 6 hrs by RT-PCR analysis relative to control", "assay_type": "cell-based", "outline": "(§2)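 CATH.a cells grown in RPMI 1640 with 8% horse serum and 4% FBS, exposed to graded concentrations for 6 h. mRNA analysed by RT-PCR with gene-specific primers, products run on 1% agarose gel, band densitometry normalized to GAPDH. At least duplicate cultures; fold induction versus untreated control ± SEM.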"}, "Mus musculus [3]": {"system": "Mus musculus", "assay": "(§3) Neuroprotective activity against MPTP-induced neurodegeneration in C57Bl/6 mouse parkinson's disease model assessed as increase in DAergic neurons in SN at 10 mg/kg/day, po for 3 days administered first dose at 24 hrs prior to first injection of 4X 20 mg/kg, ip MPTP challenge measured 7 days after first MPTP injection by immunohistochemistry", "assay_type": "functional, organism-based", "outline": "(§4)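 Male C57Bl/6 mice (23−25 g, n = 10/group) dosed orally at 10 mg/kg/day for 3 days, vehicle N-methyl-2-pyrrolidone and 20% Tween 80 in saline. MPTP 4 × 20 mg/kg ip 2 h apart, starting 24 h after first oral dose. Perfusion-fixed 7 days after first MPTP; TH immunostaining, nigral cells counted and striatal fibers densitometered on five sections each, 80 μm apart. Expressed as % vehicle control ± SEM.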"}, "[4]": {"biological_target": "T1, Nuclear factor erythroid 2-related factor 2 (Mus musculus)", "assay": "Induction of Nrf2-dependent GCLM gene expression in mouse CATH.a cells at 0.1 uM after 6 hrs by RT-PCR analysis", "assay_type": "cell-based", "outline": "as §2"}, "[5]": {"biological_target": "T1, Nuclear factor erythroid 2-related factor 2 (Mus musculus)", "assay": "Induction of Nrf2-dependent HO1 gene expression in mouse CATH.a cells at 0.1 uM after 6 hrs by RT-PCR analysis", "assay_type": "cell-based", "outline": "as §2"}, "[6]": {"biological_target": "T1, Nuclear factor erythroid 2-related factor 2 (Mus musculus)", "assay": "Induction of Nrf2 nuclear translocation in mouse CATH.a cells at 1 uM after 3 hrs by western blot analysis", "assay_type": "cell-based", "outline": "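Mouse DAergic CATH.a cells treated at various concentrations for 3 h. Nuclei isolated by hypotonic HEPES buffer/NP-40 lysis, then nuclear proteins extracted in 400 mM NaCl HEPES buffer. Nrf2 Western blot with lamin B as nuclear marker, chemiluminescent detection, densitometry. At least duplicate cultures, expressed as fold induction over untreated control ± SEM.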"}, "Mus musculus [7]": {"system": "Mus musculus", "assay": "Inhibition of motor deficits in MPTP-induced C57Bl/6 mouse parkinson's disease model assessed as total time taken on grid apparatus at 10 mg/kg/day, po for 3 days administered first dose at 24 hrs prior to first injection of 4X 20 mg/kg, ip MPTP challenge by vertical grid test (reference value: 34.8 +/-5.4s)", "assay_type": "functional"}, "[8]": {"biological_target": "T1, Nuclear factor erythroid 2-related factor 2 (Mus musculus)", "assay": "Induction of Nrf2-dependent GCLC gene expression in mouse CATH.a cells at 2 uM after 6 hrs by RT-PCR analysis relative to control", "assay_type": "cell-based", "outline": "as §2"}, "[9]": {"biological_target": "T1, Nuclear factor erythroid 2-related factor 2 (Mus musculus)", "assay": "Induction of Nrf2-dependent NQO1 gene expression in mouse CATH.a cells after 6 hrs by RT-PCR analysis", "assay_type": "cell-based", "outline": "as §2"}, "[10]": {"biological_target": "T1, Nuclear factor erythroid 2-related factor 2 (Mus musculus)", "assay": "Induction of Nrf2-dependent GCLC protein expression in mouse CATH.a cells after 24 hrs by western blot analysis", "assay_type": "cell-based", "outline": "as §1"}, "Mus musculus [11]": {"system": "Mus musculus", "assay": "as §3, with “fibers” for “neurons”, “striatum” for “SN”", "assay_type": "functional, organism-based", "outline": "as §4"}}, "note": "Calls of active or inactive are those of the source. The rule behind the calls is not given here.", "data": [{"smiles": "COc1ccccc1S(=O)(=O)/C=C/c1ccccc1Cl", "values": [{"measurement": "fold change (FC)", "setting": "[1]", "value": 3}, {"measurement": "fold change (FC)", "setting": "[2]", "value": 5.67}, {"measurement": "Activity", "setting": "Mus musculus [3]", "value": "Active"}, {"measurement": "Activity", "setting": "[4]", "value": "inactive"}, {"measurement": "Activity", "setting": "[5]", "value": "inactive"}, {"measurement": "Activity", "setting": "[6]", "value": "Active"}, {"measurement": "Time", "setting": "Mus musculus [7]", "value": 10.3, "unit": "s"}, {"measurement": "fold change (FC)", "setting": "[8]", "value": 1.41}, {"measurement": "Activity", "setting": "[9]", "value": "Dose-dependent effect"}, {"measurement": "Activity", "setting": "[10]", "value": "Dose-dependent effect"}, {"measurement": "Activity", "setting": "Mus musculus [11]", "value": "Active"}]}]}
